{"source": "paper PMC10653054", "about": "(ACS Omega, 2023)", "data": [{"system": "normal human dermal fibroblast (HDF) cells", "test": "MTT cytotoxicity assay, normal HDF cells", "assay_type": "cell-based", "conditions": "48 h, read-out: In vitro antiproliferative effects (IC50) HDF", "method_in_brief": "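Cells came from the National Cell Bank of Iran and were grown in RPMI-1640 or DMEM with 10% FBS at 37 °C, 5% CO2 and 100% humidity. Test compounds in 0.1% DMSO (n = 3) were incubated 48 h, then MTT for 3 h, with formazan OD read at 570 nm. Controls were 0.1% DMSO (negative) and etoposide (positive). IC50 came from dose–response curves, mean ± SE of at least three independent experiments.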", "units": {"IC50": "µM"}, "values": [{"smiles": "COC(=O)c1c(-c2ccccc2)c2n(c1C(=O)OC)CCn1cccc1-2", "note": "[5a, Dimethyl-1-phenyl-5,6-dihydrodipyrrolo[1,2-a:2′,1′-c]pyrazine-2,3-dicarboxylate]", "IC50": "> 100"}, {"smiles": "COC(=O)c1c(-c2ccccc2O)c2n(c1C(=O)OC)CCn1cccc1-2", "note": "[5b, Dimethyl-1-(2-hydroxyphenyl)-5,6-dihydrodipyrrolo[1,2-a:2′,1′-c]pyrazine-2,3-dicarboxylate]", "IC50": "> 100"}, {"smiles": "COC(=O)c1c(-c2cccc(O)c2)c2n(c1C(=O)OC)CCn1cccc1-2", "note": "[5c, Dimethyl-1-(3-hydroxyphenyl)-5,6-dihydrodipyrrolo[1,2-a:2′,1′-c]pyrazine-2,3-dicarboxylate]", "IC50": "> 100"}, {"smiles": "COC(=O)c1c(-c2ccccc2C)c2n(c1C(=O)OC)CCn1cccc1-2", "note": "[5d, Dimethyl-1-(2-tolyl)-5,6-dihydrodipyrrolo[1,2-a:2′,1′-c]pyrazine-2,3-dicarboxylate]", "IC50": "> 100"}, {"smiles": "COC(=O)c1c(-c2cccc(C)c2)c2n(c1C(=O)OC)CCn1cccc1-2", "note": "[5e, Dimethyl-1-(3-tolyl)-5,6-dihydrodipyrrolo[1,2-a:2′,1′-c]pyrazine-2,3-dicarboxylate]", "IC50": "> 100"}, {"smiles": "COC(=O)c1c(-c2ccc(C)cc2)c2n(c1C(=O)OC)CCn1cccc1-2", "note": "[5f, Dimethyl-1-(4-tolyl)-5,6-dihydrodipyrrolo[1,2-a:2′,1′-c]pyrazine-2,3-dicarboxylate]", "IC50": "> 100"}, {"smiles": "COC(=O)c1c(-c2cccc(OC)c2)c2n(c1C(=O)OC)CCn1cccc1-2", "note": "[5g, Dimethyl-1-(3-methoxyphenyl)-5,6-dihydrodipyrrolo[1,2-a:2′,1′-c]pyrazine-2,3-dicarboxylate]", "IC50": "> 100"}, {"smiles": "COC(=O)c1c(-c2ccc(OC)cc2)c2n(c1C(=O)OC)CCn1cccc1-2", "note": "[5h, Dimethyl-1-(4-methoxyphenyl)-5,6-dihydrodipyrrolo[1,2-a:2′,1′-c]pyrazine-2,3-dicarboxylate]", "IC50": "> 100"}, {"smiles": "COC(=O)c1c(-c2ccccc2F)c2n(c1C(=O)OC)CCn1cccc1-2", "note": "[5i, Dimethyl-1-(2-fluorophenyl)-5,6-dihydrodipyrrolo[1,2-a:2′,1′-c]pyrazine-2,3-dicarboxylate]", "IC50": "> 100"}, {"smiles": "COC(=O)c1c(-c2ccc(F)cc2)c2n(c1C(=O)OC)CCn1cccc1-2", "note": "[5j, Dimethyl-1-(4-fluorophenyl)-5,6-dihydrodipyrrolo[1,2-a:2′,1′-c]pyrazine-2,3-dicarboxylate]", "IC50": "> 100"}, {"smiles": "COC(=O)c1c(-c2cccc(Cl)c2)c2n(c1C(=O)OC)CCn1cccc1-2", "note": "[5k, Dimethyl-1-(3-chlorophenyl)-5,6-dihydrodipyrrolo[1,2-a:2′,1′-c]pyrazine-2,3-dicarboxylate]", "IC50": "> 100"}, {"smiles": "COC(=O)c1c(-c2ccc(Cl)cc2)c2n(c1C(=O)OC)CCn1cccc1-2", "note": "[5l, Dimethyl-1-(4-chlorophenyl)-5,6-dihydrodipyrrolo[1,2-a:2′,1′-c]pyrazine-2,3-dicarboxylate]", "IC50": "> 100"}, {"smiles": "COC(=O)c1c(-c2cccc(Br)c2)c2n(c1C(=O)OC)CCn1cccc1-2", "note": "[5m, Dimethyl-1-(3-bromophenyl)-5,6-dihydrodipyrrolo[1,2-a:2′,1′-c]pyrazine-2,3-dicarboxylate]", "IC50": "> 100"}, {"smiles": "COC(=O)c1c(-c2ccc(Br)cc2)c2n(c1C(=O)OC)CCn1cccc1-2", "note": "[5n, Dimethyl-1-(4-bromophenyl)-5,6-dihydrodipyrrolo[1,2-a:2′,1′-c]pyrazine-2,3-dicarboxylate]", "IC50": "> 100"}, {"smiles": "COC(=O)c1c(-c2cccc([N+](=O)[O-])c2)c2n(c1C(=O)OC)CCn1cccc1-2", "note": "[5o, Dimethyl-1-(3-nitrophenyl)-5,6-dihydrodipyrrolo[1,2-a:2′,1′-c]pyrazine-2,3-dicarboxylate]", "IC50": "> 100"}, {"smiles": "COC(=O)c1c(-c2ccc([N+](=O)[O-])cc2)c2n(c1C(=O)OC)CCn1cccc1-2", "note": "[5p, Dimethyl-1-(4-nitrophenyl)-5,6-dihydrodipyrrolo[1,2-a:2′,1′-c]pyrazine-2,3-dicarboxylate]", "IC50": "> 100"}, {"smiles": "COC(=O)c1c(-c2ccc(O)c(OC)c2)c2n(c1C(=O)OC)CCn1cccc1-2", "note": "[5q, Dimethyl-1-(4-hydroxy-3-methoxyphenyl)-5,6-dihydrodipyrrolo[1,2-a:2′,1′-c]pyrazine-2,3-dicarboxylate]", "IC50": "> 100"}, {"smiles": "COC(=O)c1c(-c2ccc(Cl)cc2Cl)c2n(c1C(=O)OC)CCn1cccc1-2", "note": "[5r, Dimethyl-1-(2,4-dichlorophenyl)-5,6-dihydrodipyrrolo[1,2-a:2′,1′-c]pyrazine-2,3-dicarboxylate]", "IC50": "> 100"}, {"smiles": "COC(=O)c1c(-c2cc(OC)c(OC)c(OC)c2)c2n(c1C(=O)OC)CCn1cccc1-2", "note": "[5s, Dimethyl-1-(3,4,5-trimethoxyphenyl)-5,6-dihydrodipyrrolo[1,2-a:2′,1′-c]pyrazine-2,3-dicarboxylate]", "IC50": "> 100"}, {"smiles": "O=c1[nH]nc(O)c2c(-c3ccccc3)c3n(c12)CCn1cccc1-3", "note": "[7a, 11-Hydroxy-12-phenyl-5,6-dihydropyrrolo[2″,1″:3′,4′]pyrazino[1′,2′:1,5]pyrrolo[2,3-d] pyridazin-8(9H)-one]", "IC50": "> 100"}, {"smiles": "O=c1[nH]nc(O)c2c(-c3cccc(O)c3)c3n(c12)CCn1cccc1-3", "note": "[7b, 11-Hydroxy-12-(3-hydroxyphenyl)-5,6-dihydropyrrolo[2″,1″:3′,4′]pyrazino[1′,2′:1,5] pyrrolo[2,3-d]pyridazin-8(9H)-one]", "IC50": "> 100"}, {"smiles": "Cc1ccccc1-c1c2n(c3c(=O)[nH]nc(O)c13)CCn1cccc1-2", "note": "[7c, 11-Hydroxy-12-(o-tolyl)-5,6-dihydropyrrolo[2″,1″:3′,4′]pyrazino[1′,2′:1,5]pyrrolo[2,3-d] pyridazin-8(9H)-one]", "IC50": "> 100"}, {"smiles": "Cc1cccc(-c2c3n(c4c(=O)[nH]nc(O)c24)CCn2cccc2-3)c1", "note": "[7d, 11-Hydroxy-12-(m-tolyl)-5,6-dihydropyrrolo[2″,1″:3′,4′]pyrazino[1′,2′:1,5]pyrrolo[2,3-d] pyridazin-8(9H)-one]", "IC50": "> 100"}, {"smiles": "Cc1ccc(-c2c3n(c4c(=O)[nH]nc(O)c24)CCn2cccc2-3)cc1", "note": "[7e, 11-Hydroxy-12-(p-tolyl)-5,6-dihydropyrrolo[2″,1″:3′,4′]pyrazino[1′,2′:1,5]pyrrolo[2,3-d] pyridazin-8(9H)-one]", "IC50": "> 100"}, {"smiles": "COc1cccc(-c2c3n(c4c(=O)[nH]nc(O)c24)CCn2cccc2-3)c1", "note": "[7f, 11-Hydroxy-12-(3-methoxyphenyl)-5,6-dihydropyrrolo[2″,1″:3′,4′]pyrazino[1′,2′:1,5] pyrrolo[2,3-d]pyridazin-8(9H)-one]", "IC50": "> 100"}, {"smiles": "COc1ccc(-c2c3n(c4c(=O)[nH]nc(O)c24)CCn2cccc2-3)cc1", "note": "[7g, 11-Hydroxy-12-(4-methoxyphenyl)-5,6-dihydropyrrolo[2″,1″:3′,4′]pyrazino[1′,2′:1,5] pyrrolo[2,3-d]pyridazin-8(9H)-one]", "IC50": "> 100"}, {"smiles": "O=c1[nH]nc(O)c2c(-c3ccc(F)cc3)c3n(c12)CCn1cccc1-3", "note": "[7h, 12-(4-Fluorophenyl)-11-hydroxy-5,6-dihydropyrrolo[2″,1″:3′,4′]pyrazino[1′,2′:1,5] pyrrolo[2,3-d]pyridazin-8(9H)-one]", "IC50": "> 100"}, {"smiles": "O=c1[nH]nc(O)c2c(-c3cccc(Cl)c3)c3n(c12)CCn1cccc1-3", "note": "[7i, 12-(3-Chlorophenyl)-11-hydroxy-5,6-dihydropyrrolo[2″,1″:3′,4′]pyrazino[1′,2′:1,5]pyrrolo [2,3-d]pyridazin-8(9H)-one]", "IC50": "> 100"}, {"smiles": "O=c1[nH]nc(O)c2c(-c3ccc(Cl)cc3)c3n(c12)CCn1cccc1-3", "note": "[7j, 12-(4-Chlorophenyl)-11-hydroxy-5,6-dihydropyrrolo[2″,1″:3′,4′]pyrazino[1′,2′:1,5] pyrrolo[2,3-d]pyridazin-8(9H)-one]", "IC50": "> 100"}, {"smiles": "O=c1[nH]nc(O)c2c(-c3cccc(Br)c3)c3n(c12)CCn1cccc1-3", "note": "[7k, 12-(3-Bromophenyl)-11-hydroxy-5,6-dihydropyrrolo[2″,1″:3′,4′]pyrazino[1′,2′:1,5]pyrrolo [2,3-d]pyridazin-8(9H)-one]", "IC50": "> 100"}, {"smiles": "O=c1[nH]nc(O)c2c(-c3ccc(Br)cc3)c3n(c12)CCn1cccc1-3", "note": "[7l, 12-(4-Bromophenyl)-11-hydroxy-5,6-dihydropyrrolo[2″,1″:3′,4′]pyrazino[1′,2′:1,5] pyrrolo[2,3-d]pyridazin-8(9H)-one]", "IC50": "> 100"}, {"smiles": "O=c1[nH]nc(O)c2c(-c3ccc([N+](=O)[O-])cc3)c3n(c12)CCn1cccc1-3", "note": "[7n, 11-Hydroxy-12-(4-nitrophenyl)-5,6-dihydropyrrolo[2″,1″:3′,4′]pyrazino[1′,2′:1,5] pyrrolo[2,3-d]pyridazin-8(9H)-one]", "IC50": "> 100"}, {"smiles": "COc1cc(-c2c3n(c4c(=O)[nH]nc(O)c24)CCn2cccc2-3)ccc1O", "note": "[7o, 11-Hydroxy-12-(4-hydroxy-3-methoxyphenyl)-5,6-dihydropyrrolo[2″,1″:3′,4′]pyrazino [1′,2′:1,5]pyrrolo[2,3-d]pyridazin-8(9H)-one]", "IC50": "> 100"}, {"smiles": "O=c1[nH]nc(O)c2c(-c3ccc(Cl)cc3Cl)c3n(c12)CCn1cccc1-3", "note": "[7p, 12-(2,4-Dichlorophenyl)-11-hydroxy-5,6-dihydropyrrolo[2″,1″:3′,4′]pyrazino [1′,2′:1,5]pyrrolo[2,3-d]pyridazin-8(9H)-one]", "IC50": "> 100"}, {"smiles": "COc1cc(-c2c3n(c4c(=O)[nH]nc(O)c24)CCn2cccc2-3)cc(OC)c1OC", "note": "[7q, 11-Hydroxy-12-(3,4,5-trimethoxyphenyl)-5,6-dihydropyrrolo[2″,1″:3′,4′]pyrazino [1′,2′:1,5]pyrrolo[2,3-d]pyridazin-8(9H)-one]", "IC50": "> 100"}, {"smiles": "COc1cc([C@@H]2c3cc4c(cc3[C@@H](O[C@@H]3O[C@@H]5CO[C@@H](C)O[C@H]5[C@H](O)[C@H]3O)[C@H]3COC(=O)[C@H]23)OCO4)cc(OC)c1O", "note": "[etoposide, reference compound]", "IC50": "> 100"}]}]}
